Compound activity (PubChem BioAssay)
The list is not random: actives were taken first. Their share in the collection is about 0.99%.
Dyrk1A ADPGlo = rat Dyrk1A kinase inhibitors, primary screen, biochemical, single point, plate reader; Dual specificity tyrosine-phosphorylation-regulated kinase 1A (Rattus norvegicus), Q63470; ADP-Glo luminescence, NFATc1 peptide; inhibition, % at 12.5 µM; hit rate 0.43% among 310,000; AID 504441, 2011; in the data active means inhibition above about 50%;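 further: plate controls were vehicle with enzyme for no effect and no enzyme for full effect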
Rin1 Abl inh = inhibitors of Rin1-Abl protein binding, primary screen, biochemical, TR-FRET; Tyrosine-protein kinase ABL1 (Homo sapiens) + Ras and Rab interactor 1 (Homo sapiens), …; inhibition, % at 7.35 µM; hit rate 0.4% among 360,000; AID 588664, 2011; in the data active means inhibition above about 5%, passing the limit was not always enough
GSK3 alpha inh = blockers of GSK3A enzyme activity – biochemical, luminescence, cell-free homogeneous, HTS, primary screen | inhibition, % at 10 µM | AID 2650, 2010 | hit rate 0.1% among 320,000 | GSK-3 alpha kinase, ADP-Glo luminescence, 60 min;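 active means more than half of replicates show inhibition above 20%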;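 further: GST-tagged GSK-3 alpha with peptide substrate and 25 µM ATP; 0% = DMSO neutral wells and 100% = GW8510 positive control wells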
GSK3beta inhib = human GSK3beta kinase inhibitors, primary screen, biochemical, cell-free homogeneous, HTS; Glycogen synthase kinase-3 beta (Homo sapiens), P49841; GST-GSK3beta kinase, ADP-Glo luminescence, 60 min; stronger effect = lower value; activity score (negative = inhibition), % at 10 µM; hit rate 0.038% among 300,000;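 active means more than half of replicate wells score below -50%, meaning over 50% inhibition versus plate controls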;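 further: 0% = median DMSO wells and -100% = median GW8510 positive control wells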
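Test system – GST-tagged human GSK3beta kinase, cell-free · Incubation – 60 min enzyme reaction, room temperature · Signal – ADP-Glo luminescence · Also added – peptide substrate and ATP at 25 µM · Controls – DMSO neutral wells and GW8510 at 20 µM as positive · Buffer or medium – Tris/MgCl2 kinase buffer · Measure – Luminescence-derived activity versus plate DMSO and GW8510 wells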
Arr AP2 block = inhibitors of beta-arrestin/AP2 binding, primary screen, biochemical, GPCR trafficking, flow cytometry; FITC-arrestin peptide / GST-AP2 beads; AP2 beta2 appendage carries R879A mutation; hit rate 0.31% among 340,000; AID 504490, 2011; inhibition, % at 10 µM;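 active means inhibition above a set limit, near 3 SD of compounds lacking own fluorescence, cut at about 54% in these data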;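 further: plate controls were DMSO wells for no effect and 5 µM unlabelled arrestin peptide for full effect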
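system = GST-tagged AP2 beta2-adaptin appendage (R879A) on 4 µm glutathione beads | reagent = FITC-labelled arrestin peptide probe, 50 nM final | schedule = compound with beads 12 min RT, then probe 1 h RT | signal = HyperCyt-sampled flow cytometry, FL1 channel, ex 488/em 535 nm | read-out = percent response from loss of bead-bound FITC fluorescence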
STK33 kinase inh = inhibitors of purified STK33 kinase, primary screen, biochemical, ADP-Glo luminescence, homogeneous, cell-free; hit rate 0.073% among 320,000; MBP phosphorylation; inhibition, % at 10 µM; AID 2661, 2010; Serine/threonine-protein kinase 33 (Homo sapiens), Q9BYT3;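 active means inhibition at or above 25%, using the most active replicate where run in duplicate; inactive means inhibition below 25%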
Arr AP2 CP1 = inhibitors of arrestin peptide binding to AP2, confirmation, biochemical, cherry pick 1, flow cytometry beads; hit rate 2% among 1,300; inhibition, % at 10 µM; GST-AP2 beads, FITC arrestin peptide binding; GST-fused beta2-adaptin appendage, R879A mutant; shares compounds with Arr AP2 block; AID 504908, 2011;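 active means inhibition above a set limit, roughly 3 SD of non-fluorescent compound noise, cut at about 38% in these data; inactive means inhibition at or below that limit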;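 further: loss of bead fluorescence from 50 nM FITC arrestin peptide bound to appendage; 0% = negative control wells and 100% = excess unlabelled arrestin peptide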
GST-FITC bead = GST-fluorescein capture on glutathione beads, confirmation, artefact control for arrestin-AP2 inhibitor project, biochemical, cherry pick 1, flow cytometry | GST-fluorescein binding to GSH beads, fluorescence, counter-screen | hit rate 2% among 1,300 | shares compounds with Arr AP2 block | inhibition, % at 10 µM;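 active means inhibition above 50%, about 3 SD of the inhibition seen with non-fluorescent compounds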;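 further: fluorescein maleimide labelled GST captured on 4 micron glutathione beads; higher means more loss of bead fluorescence from quenching or blocked binding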
Rin1 Abl conf = Rin1-Abl binding inhibitor retest, confirmation, biochemical, TR-FRET; shares compounds with Rin1 Abl inh; purified proteins; inhibition, % at 7.35 µM; hit rate 49% among 1,300; AID 602124, 2011
GFP quench = GFP fluorescence inhibitors and quenchers, artefact control for Rin1-Abl interaction inhibitor project, biochemical; hit rate 8.5% among 1,300; inhibitors/quenchers counterscreen; inhibition, % at 6.75 µM; shares compounds with Rin1 Abl inh;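 further: ABL1-eGFP fusion protein alone without its partner RIN1-SBP; 0% = protein with vehicle and 100% = wells lacking protein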
GFP quench DR = GFP fluorescence inhibitors and quenchers, dose response, artefact control for Rin1-Abl interaction inhibitor project, biochemical. shares compounds with Rin1 Abl inh. GFP fluorescence interference/quenching counterscreen. IC50, µM. 230 tested, under 10 active. AID 602182, 2012; call rule not given here;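 further: ABL1-eGFP fusion protein alone without its RIN1 binding partner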
Starred values were filed as active, the others as inactive; . = no result shown. Unless noted, no stated cut-off is given here; in the data, active means inhibition above about 6.5%; inactive means the rest.

SMILES	Dyrk1A ADPGlo	Rin1 Abl inh	GSK3 alpha inh	GSK3beta inhib	Arr AP2 block	STK33 kinase inh	Rin1 Abl conf	GFP quench	others
CCC1CCCCN1CCCNC(=O)c1ccc2c(c1)c(C)c(C)n2CC (configuration not stated)	-4	15*	-3	-4	17	0	-4	2
COC(=O)C1=C(O)/C(=C\c2ccc(CNS(=O)(=O)c3ccccc3)o2)N=C1C	5	6.0*	2	-5	5	0	-1	3
O=C(CCCNS(=O)(=O)c1ccc(F)cc1)Nc1ccc(F)cc1	0	-2	-1	-5	-3	0	.	.
COCc1ccc(CN2CCCCC2C(=O)Nc2ccc(Oc3ccccc3)nc2)o1 (configuration not stated)	-8	1	-2	-5	-9	-1	.	.
Cc1ccc(CCCNC(=O)C2CCC(=O)N(Cc3cccc(F)c3)C2)cc1 (configuration not stated)	2	1	0	2	8	1	.	.	Arr AP2 CP1=-10;GST-FITC bead=3
Cc1cccc(NC(=O)c2cc(-c3cccnc3)nc3c(C)cccc23)n1	3	-1	1	0	18	-1	.	.
O=C(COC(=O)c1ccc([N+](=O)[O-])cc1Cl)Nc1cccnc1Cl	-5	8.7*	-2	3	24	-3	3	0
CCOC(=O)c1ccccc1NC(=O)c1cccc([N+](=O)[O-])c1	2	9.8*	-5	3	43	2	-3	0
CCn1c2ccccc2c2cc(CN3CCN(S(C)(=O)=O)CC3)ccc21	15	6.1*	-1	3	-2	0	-2	-2
COc1ccc2c(c1OC)C(=O)OC2C1c2c(cc3c(c2OC)OCO3)CCN1C (configuration not stated)	7	2	-2	4	6	0	.	.
Cc1cccc(/C=N\N=C\c2cccc(C)c2)c1	-2	-2	1	-1	15	0	.	.
O=c1[nH]cnc2c1C(c1ccccc1)c1c(nc[nH]c1=O)O2	-1	23*	.	7	30	.	44*	0	GFP quench DR=>68
Cc1ccc(Cl)cc1S(=O)(=O)N1CCC(C(=O)NC2CCN(Cc3ccccc3)CC2)CC1	-10	15*	-3	1	-3	0	-2	1
O=C(NCc1cccc(F)c1)C1CCC(=O)N(CCc2cccc(F)c2)C1 (configuration not stated)	1	1	0	-1	-5	1	.	.	Arr AP2 CP1=-16
Cc1cc(Oc2ccc(=O)n(C)n2)nc(SCCOc2ccccc2)n1	.	33*	0	3	23	-2	-5	0
Cc1ccsc1C(=O)NC(C)c1ccccc1 (configuration not stated)	.	0	-3	-4	19	-1	.	.
Cc1cccc(N2CN=c3s/c(=C\c4ccccn4)c(=O)n3C2)c1	6	-3	1	-4	9	-1	.	.
CCOCCCNC(=O)c1cc(-c2cccnc2)nc2ccc(S(=O)(=O)N3CCC(C)CC3)cc12	-4	5	0	1	-7	-1	.	.
Cc1cc(C)c(S(=O)(=O)NCCSCc2ccco2)c(C)c1	.	8.5*	3	.	7	0	-1	0
CN1CCCN(c2cc(-c3ccc4ccccc4c3)nc3ccnn23)CC1	.	13*	.	.	.	.	12*	12*
CC1CCCCN1S(=O)(=O)c1ccc(C(=O)Nc2nnc(C3=COCCO3)o2)cc1 (configuration not stated)	5	7.8*	3	0	45	-1	1	-1
CCOC(=O)C1=C(COC(=O)CCOc2ccc(C)cc2)NC(=O)NC1C (configuration not stated)	19	-1	1	-5	12	1	.	.	Arr AP2 CP1=-5;GST-FITC bead=-11
CCOc1ccc(C(=O)OCC(=O)Nc2ccc(SC(F)F)cc2)cc1OCC	-2	8.1*	-3	4	33	-2	-1	0
CCOC(=O)c1cnc(-n2[nH]c(C)cc2=O)[nH]c1=O	-3	14*	-1	2	6	-2	8.6*	7.8*
CCN(CC)CCNC(=O)c1ccc(NC(=O)C2CCN(c3ncnc4sc(C)c(C)c34)CC2)cc1	32	10*	53*	3	-7	3	0	0
SMILES	Dyrk1A ADPGlo	Rin1 Abl inh	GSK3 alpha inh	GSK3beta inhib	Arr AP2 block	STK33 kinase inh	Rin1 Abl conf	GFP quench	others
O=C1C=CC(=O)c2c(O)c(N3CCN(CCO)CC3)c(Cl)c(O)c21	16	48*	.	.	80*	.	51*	24*	Arr AP2 CP1=44*;GST-FITC bead=8
COc1ccc(N(C(=O)c2snc(C(N)=O)c2N)C(C(=O)NCc2ccccc2)c2ccc(F)cc2)c(OC)c1 (configuration not stated)	-2	9.9*	0	1	-1	-2	11*	-3
COc1ccc(C(=O)Nc2cc3c(cc2N2CCCCC2)n(C)c(=O)n3C)cc1OC	-1	-1	-3	2	.	1	.	.	Arr AP2 CP1=-5
O=C(Nc1nnc(S(=O)(=O)N2CCCCCC2)s1)c1ccc(Cl)cc1	0	-1	-2	3	9	-1	.	.
O=C1C=CC(=O)c2c(O)c(N3CCN(CCOCCO)CC3)c(Br)c(O)c21	.	39*	.	.	69*	.	54*	25*	Arr AP2 CP1=52*;GST-FITC bead=20
CCCCN1C(=O)C(C#N)CC2=C1CC(C)(C)CC2=O (configuration not stated)	-2	-3	.	.	-11	.	.	.
